Data set [1] deals with Integrin alpha-IIb/beta-3 (Homo sapiens, UniProt P05106+P08514). Put plainly: Displacement of extracellular matrix protein fibrinogen from human integrin alpha2bbeta3 after 1 hr by competitive ELISA. Type of data set: protein-complex assay. Summed up:
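Plates coated overnight at 4 °C with 10 μg/mL fibrinogen in carbonate buffer pH 9.6, blocked with 1% BSA in Tris buffer containing 1 mM Ca2+, Mg2+ and Mn2+. Inhibitor (0.00013−10 μM final) plus 2.5 μg/mL final soluble human αIIbβ3 for 1 h at RT. Bound integrin detected with anti-CD41b and peroxidase secondary antibody, A450.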
Background: An ELISA detects its analyte on a solid surface through an enzyme-linked reagent.

The nature of data set [2]: Apparent permeability across human Caco2 cells after 30 to 150 mins. In kind it is ADME, cell-based. The note with it: Caco-2. Summed up:
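Caco-2 monolayers, passage 52−60, grown 21−23 days on polycarbonate inserts (0.4 μm pores, 1.1 cm²) until TEER stable at 300−500 Ω cm². Apical-to-basolateral transport at 37 °C with shaking after 30 min buffer preincubation. Basolateral samples at 30, 60, 90, 120 and 150 min, replaced with fresh buffer. Mass balance done per compound.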
For orientation: Caco-2 monolayers are a common model of the intestinal barrier.

Some results are limits rather than exact numbers.

Integrin alpha-IIb/beta-3, sequence (P05106 27-788 limits assumed): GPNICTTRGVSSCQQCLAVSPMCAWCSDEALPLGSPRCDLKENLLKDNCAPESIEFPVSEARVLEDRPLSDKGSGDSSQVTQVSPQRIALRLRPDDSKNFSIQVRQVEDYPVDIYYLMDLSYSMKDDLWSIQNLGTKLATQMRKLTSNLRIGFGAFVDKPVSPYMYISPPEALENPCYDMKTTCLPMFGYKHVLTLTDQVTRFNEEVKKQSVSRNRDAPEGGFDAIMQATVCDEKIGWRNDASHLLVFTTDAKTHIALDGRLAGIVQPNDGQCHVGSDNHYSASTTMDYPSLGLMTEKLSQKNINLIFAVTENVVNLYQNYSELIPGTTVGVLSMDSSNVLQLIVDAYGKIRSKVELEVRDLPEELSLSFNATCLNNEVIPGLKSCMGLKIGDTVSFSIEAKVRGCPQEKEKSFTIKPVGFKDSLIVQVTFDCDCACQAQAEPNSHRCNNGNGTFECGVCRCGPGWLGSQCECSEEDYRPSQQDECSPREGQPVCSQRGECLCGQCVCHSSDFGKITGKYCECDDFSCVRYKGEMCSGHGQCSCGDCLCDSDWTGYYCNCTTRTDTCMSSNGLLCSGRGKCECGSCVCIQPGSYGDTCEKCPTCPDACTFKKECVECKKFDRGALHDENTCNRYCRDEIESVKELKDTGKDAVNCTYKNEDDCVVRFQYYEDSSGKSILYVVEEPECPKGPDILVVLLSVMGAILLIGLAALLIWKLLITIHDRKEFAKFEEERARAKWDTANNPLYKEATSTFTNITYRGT
Integrin alpha-IIb/beta-3, sequence (P08514 32-887 limits assumed): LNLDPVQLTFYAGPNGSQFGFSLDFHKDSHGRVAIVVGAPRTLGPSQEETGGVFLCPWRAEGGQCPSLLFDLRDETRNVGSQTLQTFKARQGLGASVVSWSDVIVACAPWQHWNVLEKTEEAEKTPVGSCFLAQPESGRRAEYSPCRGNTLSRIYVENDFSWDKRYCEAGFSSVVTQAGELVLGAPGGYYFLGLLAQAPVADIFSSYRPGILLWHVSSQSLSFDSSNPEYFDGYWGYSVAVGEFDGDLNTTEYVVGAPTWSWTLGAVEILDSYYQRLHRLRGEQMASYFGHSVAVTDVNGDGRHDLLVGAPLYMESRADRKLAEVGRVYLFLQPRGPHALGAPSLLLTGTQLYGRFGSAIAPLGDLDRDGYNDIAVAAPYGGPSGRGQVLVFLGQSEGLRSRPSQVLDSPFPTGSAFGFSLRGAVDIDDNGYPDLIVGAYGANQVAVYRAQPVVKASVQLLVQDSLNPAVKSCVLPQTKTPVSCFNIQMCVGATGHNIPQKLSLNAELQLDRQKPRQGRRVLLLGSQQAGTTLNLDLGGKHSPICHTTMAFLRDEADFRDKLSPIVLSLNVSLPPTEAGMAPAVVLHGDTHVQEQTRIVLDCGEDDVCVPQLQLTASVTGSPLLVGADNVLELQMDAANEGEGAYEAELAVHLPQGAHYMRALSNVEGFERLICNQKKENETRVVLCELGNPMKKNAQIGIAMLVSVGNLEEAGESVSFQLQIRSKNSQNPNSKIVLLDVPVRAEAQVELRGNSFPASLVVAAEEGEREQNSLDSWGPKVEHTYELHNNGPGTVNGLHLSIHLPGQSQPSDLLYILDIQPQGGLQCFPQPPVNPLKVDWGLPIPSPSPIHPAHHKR
Integrin alpha-IIb/beta-3, sequence (P08514 891-1039 limits assumed): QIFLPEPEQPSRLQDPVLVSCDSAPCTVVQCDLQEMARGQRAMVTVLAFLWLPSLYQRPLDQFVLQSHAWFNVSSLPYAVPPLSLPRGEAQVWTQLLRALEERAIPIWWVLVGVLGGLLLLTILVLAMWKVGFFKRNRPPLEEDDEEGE

Consider `O=C(NC[C@@H](NS(=O)(=O)c1ccccc1)C(=O)O)c1ccc(OCCC2CCNCC2)cc1`, for which the IC50 in data set [1] (read-out: IC50) came to 4.4 nM.

As to `COP(=O)(O)[C@H](CNC(=O)c1ccc(OCCC2CCNCC2)cc1)NS(=O)(=O)c1ccccc1`, the Papp in data set [2] was under 0.01 ×10⁻⁶ cm/s. For the same molecule, the IC50 in data set [1] (read-out: IC50) came to 3.3 nM.

With `O=C(NC[C@@H](NS(=O)(=O)c1ccccc1)P(=O)(O)O)c1ccc(OCCC2CCNCC2)cc1`, the Papp in data set [2] is under 0.01 ×10⁻⁶ cm/s. Also, in data set [1] (read-out: IC50), the concentration for half-maximal inhibition (IC50) worked out at 136 nM. Consider `COP(=O)(OC)[C@H](CNC(=O)c1ccc(OCCC2CCNCC2)cc1)NS(=O)(=O)c1ccccc1`, for which the half-inhibitory concentration (IC50) result in data set [1] is “Not Active”. As to `O=C(NC[C@H](NS(=O)(=O)c1ccccc1)[PH](=O)O)c1ccc(OCCC2CCNCC2)cc1`, the apparent permeability coefficient (Papp) in data set [2] is under 0.01 ×10⁻⁶ cm/s. In data set [1] (read-out: IC50), the IC50 stood at 1.2 nM. For the molecule `O=C(NC[C@@H](NS(=O)(=O)c1ccccc1)P(O)(O)=S)c1ccc(OCCC2CCNCC2)cc1`, the half-maximal inhibitory concentration (IC50) in data set [1] (read-out: IC50) stood at 1320 nM.

As to `COP(=O)(O)[C@@H](CNC(=O)c1ccc(OCCC2CCNCC2)cc1)NS(=O)(=O)c1ccccc1`, the IC50 in data set [1] (read-out: IC50) amounted to 1150 nM.

Take `O=C(NC[C@H](NS(=O)(=O)c1ccccc1)P(=O)(O)O)c1ccc(OCCC2CCNCC2)cc1`: the Papp in data set [2] is under 0.01 ×10⁻⁶ cm/s. For the same molecule, the concentration for half-maximal inhibition (IC50) in data set [1] (read-out: IC50) worked out at 22.7 nM. Regarding `COP(=O)(OC)[C@@H](CNC(=O)c1ccc(OCCC2CCNCC2)cc1)NS(=O)(=O)c1ccccc1`, in data set [1], the IC50 entry is reported as “Not Active”. As to `CCCCS(=O)(=O)N[C@@H](Cc1ccc(OCCCCC2CCNCC2)cc1)C(=O)O` [TIROFIBAN], in data set [2], the apparent permeability coefficient (Papp) was under 0.01 ×10⁻⁶ cm/s. Regarding `O=C(NC[C@H](NS(=O)(=O)c1ccccc1)C(=O)O)c1ccc(OCCC2CCNCC2)cc1`, the IC50 in data set [1] (read-out: IC50) was 0.81 nM.

As for `OC[C@@H](O)[C@@H](O)[C@H](O)[C@H](O)CO` [MANNITOL], the apparent permeability coefficient (Papp) in data set [2] came to 2.4 ×10⁻⁶ cm/s. For `O=C(NC[C@H](NS(=O)(=O)c1ccccc1)P(O)(O)=S)c1ccc(OCCC2CCNCC2)cc1`, the IC50 in data set [1] (read-out: IC50) is 62.5 nM. As to `O=C(NC[C@@H](NS(=O)(=O)c1ccccc1)[PH](=O)O)c1ccc(OCCC2CCNCC2)cc1`, the apparent permeability coefficient (Papp) in data set [2] was under 0.01 ×10⁻⁶ cm/s. Moreover, the half-inhibitory concentration (IC50) in data set [1] (read-out: IC50) was 6.3 nM.

Broadly, the IC50 is the point on the concentration scale where inhibition reaches its midpoint. What is called Papp is the rate of passage across a membrane or cell layer, normalised by area and donor concentration.

Values taken from ChEMBL document CHEMBL1955814, “Tailoring of integrin ligands: probing the charge capability of the metal ion-dependent adhesion site” (J Med Chem, 2012).
